Measured values reported in ChEMBL document CHEMBL1144120, “In vitro evaluation of antifungal properties of phenylpropanoids and related compounds acting against dermatophytes” (1999).
Converted amounts (≈) assume the structure as drawn. The source made the active and inactive calls. The calls are words filed in the database; no cut-off is given here.

Key:
Aspergillus niger = assay: Antifungal activity against Aspergillus niger ATCC 9029 by agar dilution method; format: functional, organism-based
Method in brief: (§1)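 Sabouraud chloramphenicol agar dilution in 96-well plates. Strains were grown on Sabouraud chloramphenicol agar slants for 48 h at 30 °C and suspended in sterile distilled water, adjusted to 10^6 viable cells/mL. DMSO stocks were serially two-fold diluted into the agar to give 0.10–50 µg/mL, with DMSO ≤2% final. 5 µL inoculum per well; incubated 24, 48 or 72 h at 30 °C per control growth; MIC recorded.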

Trichophyton rubrum [1] = assay: Antifungal activity against Trichophyton rubrum C 113 by agar dilution method; format: functional
Method in brief: (§2)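 Dermatophytes were tested by agar dilution on Sabouraud chloramphenicol agar in 96-well plates. DMSO stock solutions were serially two-fold diluted into the medium to give final concentrations of 0.10–50 µg/mL, with DMSO not exceeding 2%. Each well received 5 µL of spore suspension.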

Trichophyton rubrum [2] = assay: Antifungal activity against Trichophyton rubrum C 113 up to 50 ug/mL by agar dilution method; format: functional, organism-based; method in brief: as §2
Epidermophyton floccosum [3] = assay: Antifungal activity against Epidermophyton floccosum C 114 up to 50 ug/mL by agar dilution method; format: functional, organism-based; method in brief: as §2
[4] = test system: Trichophyton mentagrophytes; assay: Antifungal activity against Trichophyton mentagrophytes ATCC by agar dilution method; format: functional; method in brief: as §2
[5] = test system: Trichophyton mentagrophytes; assay: Antifungal activity against Trichophyton mentagrophytes ATCC 9972 up to 50 ug/mL by agar dilution method; format: functional, organism-based; method in brief: as §2
Nannizzia gypsea [6] = assay: Antifungal activity against Microsporum gypseum C 115 up to 50 ug/mL by agar dilution method; format: functional, organism-based; method in brief: as §2
Nannizzia gypsea [7] = assay: Antifungal activity against Microsporum gypseum C 115 by agar dilution method; format: functional; method in brief: as §2
Microsporum canis [8] = assay: Antifungal activity against Microsporum canis C 112 by agar dilution method; format: functional; method in brief: as §2
Aspergillus fumigatus = assay: Antifungal activity against Aspergillus fumigatus ATCC 26934 by agar dilution method; format: functional, organism-based; method in brief: as §1
Cryptococcus neoformans = assay: Antifungal activity against Cryptococcus neoformans ATCC 32264 by agar dilution method; format: functional, organism-based; method in brief: as §1
Candida albicans = assay: Antifungal activity against Candida albicans ATCC 10231 by agar dilution method; format: functional, organism-based; method in brief: as §1
Microsporum canis [9] = assay: Antifungal activity against Microsporum canis C 112 up to 50 ug/mL by agar dilution method; format: functional, organism-based; method in brief: as §2
Epidermophyton floccosum [10] = assay: Antifungal activity against Epidermophyton floccosum C 114 by agar dilution method; format: functional; method in brief: as §2
Saccharomyces cerevisiae = assay: Antifungal activity against Saccharomyces cerevisiae ATCC 9763 by agar dilution method; format: functional, organism-based; method in brief: as §1
Aspergillus flavus = assay: Antifungal activity against Aspergillus flavus ATCC 9170 by agar dilution method; format: functional, organism-based; method in brief: as §1

Row | Structure (SMILES) | Activity (Aspergillus niger) | MIC (Trichophyton rubrum [1]) [µg/mL] | Activity (Trichophyton rubrum [2]) | Activity (Epidermophyton floccosum [3]) | MIC [4] [µg/mL] | Activity [5] | Activity (Nannizzia gypsea [6]) | MIC (Nannizzia gypsea [7]) [µg/mL] | MIC (Microsporum canis [8]) [µg/mL] | Activity (Aspergillus fumigatus) | Activity (Cryptococcus neoformans) | Activity (Candida albicans) | Activity (Microsporum canis [9]) | MIC (Epidermophyton floccosum [10]) [µg/mL] | Activity (Saccharomyces cerevisiae) | Activity (Aspergillus flavus)
1 | CCC(O)c1ccc2ccccc2c1 (stereo unspecified) | inactive | 40 (≈ 215 µM) | inactive | inactive | 25 (≈ 134 µM) | inactive | inactive | 40 (≈ 215 µM) | 50 (≈ 268 µM) | inactive | inactive | inactive | inactive | 40 (≈ 215 µM) | inactive | inactive
2 | COc1cc(C(=O)C(C)Cl)cc(OC)c1OC (stereo unspecified) | inactive | 10 (≈ 38.7 µM) | inactive | inactive | 15 (≈ 58 µM) | inactive | inactive | 12.5 (≈ 48.3 µM) | 6.25 (≈ 24.2 µM) | inactive | inactive | inactive | inactive | 0.5 (≈ 1.93 µM) | inactive | inactive
3 | CCC(=O)c1cc(OC)c(OC)c(OC)c1 | inactive | > 50 | inactive | inactive | > 50 | inactive | inactive | > 50 | > 50 | inactive | inactive | inactive | inactive | > 50 | inactive | inactive
4 | CCC(O)c1cc(OC)c(OC)c(OC)c1 (stereo unspecified) | inactive | > 50 | inactive | inactive | > 50 | inactive | inactive | > 50 | 50 (≈ 221 µM) | inactive | inactive | inactive | inactive | 50 (≈ 221 µM) | inactive | inactive
5 | CCC(O)c1ccc(OC)c(OC)c1 (stereo unspecified) | inactive | > 50 | inactive | inactive | > 50 | inactive | inactive | > 50 | > 50 | inactive | inactive | inactive | inactive | 50 (≈ 255 µM) | inactive | inactive
6 | CC(Cl)C(=O)c1ccc2c(c1)OCO2 (stereo unspecified) | inactive | 10 (≈ 47 µM) | inactive | inactive | 25 (≈ 118 µM) | inactive | inactive | 12.5 (≈ 58.8 µM) | 12.5 (≈ 58.8 µM) | inactive | inactive | inactive | inactive | 6.25 (≈ 29.4 µM) | inactive | inactive
7 | CC(Cl)C(=O)c1ccccc1 (stereo unspecified) | inactive | 12.5 (≈ 74.1 µM) | inactive | inactive | 10 (≈ 59.3 µM) | inactive | inactive | 20 (≈ 119 µM) | 6.25 (≈ 37.1 µM) | inactive | inactive | inactive | inactive | 15 (≈ 89 µM) | inactive | inactive
8 | CCC(=O)c1ccc2ccccc2c1 | inactive | 40 (≈ 217 µM) | inactive | inactive | 25 (≈ 136 µM) | inactive | inactive | 40 (≈ 217 µM) | 50 (≈ 271 µM) | inactive | inactive | inactive | inactive | 40 (≈ 217 µM) | inactive | inactive
9 | CCC(=O)c1ccc2c(c1)OCO2 | inactive | > 50 | inactive | inactive | > 50 | inactive | inactive | > 50 | > 50 | inactive | inactive | inactive | inactive | 40 (≈ 224 µM) | inactive | inactive
10 | C=CCc1ccc(O)c(OC)c1 [EUGENOL] | inactive | > 50 | inactive | inactive | > 50 | inactive | inactive | > 50 | > 50 | inactive | inactive | inactive | inactive | > 50 | inactive | inactive
11 | COc1ccc(C(=O)C(C)C)cc1OC | inactive | 50 (≈ 240 µM) | inactive | inactive | > 50 | inactive | inactive | > 50 | > 50 | inactive | inactive | inactive | inactive | 50 (≈ 240 µM) | inactive | inactive
